Results taken from ChEMBL document CHEMBL1126098, “Synthesis and SAR of 6-substituted purine derivatives as novel selective positive inotropes” (J Med Chem, 1992).
Activity calls are given as the source filed them. No cut-off for these calls is given here.

Columns and labels:
Canis familiaris [1] = assay: Heart rate in dog after administering ca. 1.875 mg/Kg drug intravenously; format: functional, Canis lupus familiaris
Method in brief: (§1)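 Adult mongrel dogs anesthetized with sodium pentobarbital (45 mg/kg ip) and artificially respired. MAP measured via cannulated femoral artery; HR from cardiotachometer; LV +dP/dtmax via Millar catheter; CF by Walton Brodie strain gauge on right ventricle (baseline tension 100 g). Compound in 10% DMF/saline or HCl salt, infused iv into femoral vein over 5 min per step. Each step given at peak of the prior one; three to four increasing doses. Response expressed as % change from predrug control; n = 1–5 dogs.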

Canis familiaris [2] = assay: Cardiac force in dog after administering ca. 1.875 mg/Kg drug intravenously.; format: functional, Canis lupus familiaris; parameters: unit not given beside the values; method in brief: as §1
Canis familiaris [3] = assay: Mean arterial blood pressure in dog after administering ca. 1.875 mg/Kg drug intravenously.; format: functional, Canis lupus familiaris; parameters: unit not given beside the values; method in brief: as §1
Canis familiaris [4] = species on record: Canis familiaris; assay: dP/dt max was determined in dog; format: functional, Canis lupus familiaris; parameters: unit not given beside the values; method in brief: as §1
[5] = Relative change in CF was determined by calculating the effective concentration that produced a 50% of maximum increase in tension; format: functional, Mustela putorius furo
Method in brief: (§2)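 Ferret papillary muscle in Tyrode's solution with timolol (1×10^-7 M); compound given at cumulative serially increasing concentrations, each read at 15 min. EC50 is the concentration giving 50% of that compound's own maximal tension increase. Estimated graphically from mean data, n ≥ 3.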

[6] = In vitro changes in contractile force (CF) quantitated by determining the maximal increase in isometric tension by using ferret papillary muscle; format: functional, Mustela putorius furo, Muscle tissue
Method in brief: (§3)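 Isolated ferret papillary muscle in Tyrode's solution with timolol (1×10^-7 M), equilibrated 2 h. Compound diluted from 1×10^-2 M DMSO stock and added at serially increasing concentrations, up to 10 μM. Isometric tension read 15 min after each addition. Result is maximal increase as % of control tension, from mean of n ≥ 3.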

Canis familiaris [7] = assay: Effective dose required to produce 50% increase of cardiac force in dog after administering ca. 1.875 mg/Kg drug intravenously; format: functional; details: Canis lupus familiaris, iv; method in brief: as §1
[8] = Relative change in CF was determined by calculating the effective concentration that produced a 50% of maximum increase in tension.; format: functional, Mustela putorius furo; method in brief: as §2
Mustela putorius furo = species on record: Mustela putorius furo; assay: In vitro changes in contractile force (CF) quantitated by determining the maximal increase in isometric tension by using ferret papillary muscle.; format: functional, tissue-based; details: Muscle tissue; method in brief: as §3

| Compound | Heart rate (Canis familiaris [1]) | Cardiac force (Canis familiaris [2]) | MAP (Canis familiaris [3]) | dP/dt max (Canis familiaris [4]) | EC50 [5] [nM] | Max [6] [%] | ED50 (Canis familiaris [7]) [mg/kg] | EC50 [8] | Max (Mustela putorius furo) |
| --- | --- | --- | --- | --- | --- | --- | --- | --- | --- |
| OC(CSc1[nH]cnc2ncnc1-2)CN1CCN(C(c2ccc(C(F)(F)F)cc2)c2ccc(C(F)(F)F)cc2)CC1 (stereo not given) | 0 | 71 | 5 | 47 | 1000 | 47 | – | – | – |
| OC(CSc1[nH]cnc2ncnc1-2)CN1CCN(C(c2ccc(Cl)cc2)c2ccc(Cl)cc2)CC1 (stereo not given) | -4 | 151 | 9 | 99 | – | – | 0.33 | – | – |
| Cn1cnc2c(SCC(O)CN3CCN(C(c4ccc(F)cc4)c4ccc(F)cc4)CC3)ncnc21 (stereo not given) | -2 | 50 | -6 | 11 | 600 | 142 | 1.9 | – | – |
| OC(CSc1ncnc2c1ncn2-c1ccccc1)CN1CCN(C(c2ccc(F)cc2)c2ccc(F)cc2)CC1 (stereo not given) | 4 | 12 | -3 | 5 | – | – | – | Not Active | inactive |
| OC(CSc1[nH]cnc2ncnc1-2)CN1CCN(C(c2cccc(C(F)(F)F)c2)c2cccc(C(F)(F)F)c2)CC1 (stereo not given) | -6 | 68 | 8 | 46 | 3400 | 106 | 1.1 | – | – |
| Cc1nc(SCC(O)CN2CCN(C(c3ccc(F)cc3)c3ccc(F)cc3)CC2)c2[nH]cnc2n1 (stereo not given) | 1 | 23 | 1 | 17 | – | – | – | – | – |
| O=S(=O)(O)OC(CSc1[nH]cnc2ncnc1-2)CN1CCN(C(c2ccc(F)cc2)c2ccc(F)cc2)CC1 (stereo not given) | 6 | 159 | 6 | 110 | 390 | 57 | 0.26 | – | – |
| OC(CSc1ncnc2[nH]cnc12)CN1CCN(C(c2ccc(F)cc2)c2ccc(F)cc2)CC1 (stereo not given) [CARSATRIN] | 0 | 224 | -5 | 150 | 300 | 189 | 0.15 | – | – |
| CC(C)(C)C(=O)OC(CSc1[nH]cnc2ncnc1-2)CN1CCN(C(c2ccc(F)cc2)c2ccc(F)cc2)CC1 (stereo not given) | 4 | 12 | -5 | 24 | 170 | 43 | – | – | – |
| CCN(CC(O)CN1CCN(C(c2ccc(F)cc2)c2ccc(F)cc2)CC1)c1[nH]cnc2ncnc1-2 (stereo not given) | 2 | 13 | 5 | 16 | – | – | – | Not Active | inactive |
| COc1cc(OC)c(C(=O)OC(CSc2[nH]cnc3ncnc2-3)CN2CCN(C(c3ccc(F)cc3)c3ccc(F)cc3)CC2)c(OC)c1 (stereo not given) | 3 | 17 | 0 | 15 | – | – | – | Not Active | inactive |
| Nc1nc(SCC(O)CN2CCN(C(c3ccc(F)cc3)c3ccc(F)cc3)CC2)c2[nH]cnc2n1 (stereo not given) | 12 | 74 | -9 | 38 | 1900 | 74 | 0.85 | – | – |
| OC(CSc1[nH]cnc2ncnc1-2)CN1CCN(C(c2ccccc2)(c2ccccc2)c2ccccc2)CC1 (stereo not given) | 4 | 22 | -14 | 23 | – | – | – | Not Active | inactive |
| OC(CSc1[nH]cnc2ncnc1-2)CN1CCN(C(c2ccccc2)c2ccccc2)CC1 (stereo not given) | -1 | 86 | -12 | 60 | 1100 | 249 | 0.63 | – | – |
| N#Cc1cc2c(OCC(O)CN3CCN(C(c4ccccc4)c4ccccc4)CC3)cccc2[nH]1 (stereo not given) | -12 | 98 | -21 | 88 | 500 | 131 | 0.43 | – | – |
| OC(CSc1[nH]cnc2ncnc1-2)CN1CCN(Cc2ccccc2)CC1 (stereo not given) | 0 | 30 | 1 | 34 | – | – | – | Not Active | inactive |
| OC(COc1ncnc2c1ncn2C1CCCCO1)CN1CCN(C(c2ccccc2)c2ccccc2)CC1 (stereo not given) | 0 | 24 | -2 | 13 | – | – | – | Not Active | inactive |
| CC(=O)OC(CSc1[nH]cnc2ncnc1-2)CN1CCN(C(c2ccc(F)cc2)c2ccc(F)cc2)CC1 (stereo not given) | -4 | 145 | -12 | 62 | 700 | 248 | 0.3 | – | – |
| OC(CSc1[nH]cnc2ncnc1-2)CN1CCN(C(c2ccc(Br)cc2)c2ccc(Br)cc2)CC1 (stereo not given) | -2 | 148 | 11 | 108 | 470 | 64 | 0.31 | – | – |
| CC(=O)OC(CNc1[nH]cnc2ncnc1-2)CN1CCN(C(c2ccc(F)cc2)c2ccc(F)cc2)CC1 (stereo not given) | -12 | 144 | -26 | 70 | 2100 | 45 | 0.27 | – | – |
| OC(CNc1[nH]cnc2ncnc1-2)CN1CCN(C(c2ccc(F)cc2)c2ccc(F)cc2)CC1 (stereo not given) | 2 | 154 | -2 | 83 | 500 | 86 | 0.28 | – | – |
| OC(CSc1[nH]cnc2ncnc1-2)CN1CCN(C(c2ccccc2)c2ccc(Cl)cc2)CC1 (stereo not given) | -4 | 100 | 2 | 75 | 440 | 242 | 0.49 | – | – |
| OC(COc1ncnc2c1ncn2C1CCCCO1)CN1CCN(C(c2ccc(F)cc2)c2ccc(F)cc2)CC1 (stereo not given) | 9 | 34 | -5 | 38 | – | – | – | Not Active | inactive |
| OC(CSc1[nH]cnc2ncnc1-2)CN1CCN(C(c2ccc(Cl)cc2Cl)c2ccc(Cl)cc2Cl)CC1 (stereo not given) | 6 | 69 | -10 | 47 | 1600 | 49 | 0.9 | – | – |
| COc1ccc(C(c2ccc(OC)cc2)N2CCN(CC(O)CSc3[nH]cnc4ncnc3-4)CC2)cc1 (stereo not given) | -2 | 45 | -7 | 18 | 500 | 98 | – | – | – |
